Data as given in paper PMC4714678 (Cancer Science, 2015).
No end group written: not given here.

Columns and labels:
[1] = tested on: HUVEC; assay: Fluorescence visualization for entry of peptides; type: cell-based, human; conditions: 25 μg/mL FITC‐conjugated peptide, 3 h, fixed, DAPI
Outline: (§1)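 Test peptide FITC-conjugated, or FITC-TAT cell-penetrating peptide, each at 25 μg/mL, applied for 3 h. HUVEC were isolated in-house. BGC-823, PG and HT-29 were grown in RPMI-1640 with 10% FBS at 37°C in 5% CO2. Cells were then fixed in 4% paraformaldehyde, permeabilized with 0.1% NP-40 in PBS, nuclei stained with DAPI (5 ng/mL), washed three times in PBS, and imaged by confocal microscopy.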

[2] = tested on: cancer cells (BGC‐823, PG and HT‐29); assay: Fluorescence visualization for entry of peptides; type: cell-based, human; conditions: BGC‐823, PG and HT‐29 cells, 25 μg/mL FITC‐conjugated peptide, 3 h, fixed, DAPI
Outline: as §1

[3] = previous studies; cited from earlier work
[4] = tested on: subintestinal vein vessels (SIV) of zebrafish; assay: Transgenic zebrafish embryo angiogenesis assay; type: in vivo; conditions: doses of the angiogenesis test
[5] = Pre‐clinical toxicology study; type: in vivo, mouse, rat and monkey

N=C(N)NCCC[C@H](NC(=O)CNC(=S)Nc1ccc2c(c1)C(=O)OC21c2ccc(O)cc2Oc2cc(O)ccc21)C(=O)N[C@@H](CCCCN)C(=O)N[C@@H](CCCCN)C(=O)N[C@@H](CCCNC(=N)N)C(=O)N[C@@H](CCCNC(=N)N)C(=O)N[C@@H](CCC(N)=O)C(=O)N[C@@H](CCCNC(=N)N)C(=O)N[C@@H](CCCNC(=N)N)C(=O)N[C@@H](CCCNC(=N)N)C(=O)NCC(=O)N[C@@H](Cc1ccc(O)cc1)C(=O)O [FITC‐labeled TAT peptide]
entry into cells (confocal fluorescence) [1]: entered
entry into cells (confocal fluorescence) [2]: entered

ADSGEGDFLAEGGGVR [FpA]
anti‐angiogenesis activity of synthetic peptide [3]: inactive

ADSGEGDFLAEGGGVRGPRVVERH [alphastatin]
anti‐angiogenesis activity of synthetic peptide [3]: showed anti‐angiogenesis activity

DSGEGDFLAEGGGVR [fibrinostatin]
toxicity to zebrafish [4]: no tocixity
side effects in toxicology study ([5]; pre‐clinical animal models, GLP standards, data not shown): no observable side effects
margin of safety ([5]; single‐dose acute toxicity testing and repeated‐dose chronic toxicity study in the mouse, rat and monkey): wide margin of safety
